Data from PubChem BioAssay AID1027 (Sanford-Burnham Center for Chemical Genomics, 2008).
Fewer than 10 of roughly 200,000 compounds were called active.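 Rule for the calls: active = luciferase activation factor, scaled between plate controls, of at least 2 with compound at 10 µM; inactive = the rest.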 Not all results are given here.

What follows are compounds tested against Luciferin 4-monooxygenase (Photinus pyralis) (UniProt P08659) (assay: FLuc activators, initial screening, artefact control for FLuc-dependent activation tests, biochemical, ATPlite luminescence (AID 1027)). Conditions: ATPlite luciferase biochemical, 10 min, at 10 µM, hits give high values, 0 = ATP-free wells, 1 = DMSO control.
In short: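 Assay system: Luciferase/luciferin detection reagent, cell-free biochemical luciferase assay / Read-out: luciferase activation / Benchmarks: No-ATP low control, compound-free enzyme-plus-ATP high control / Medium: PBS buffer for ATP / Detection: luminescence measurement of luciferase light output / Schedule: 10 min at ambient temperature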

Sequence of Luciferin 4-monooxygenase (Photinus pyralis) (P08659 whole entry, looked up): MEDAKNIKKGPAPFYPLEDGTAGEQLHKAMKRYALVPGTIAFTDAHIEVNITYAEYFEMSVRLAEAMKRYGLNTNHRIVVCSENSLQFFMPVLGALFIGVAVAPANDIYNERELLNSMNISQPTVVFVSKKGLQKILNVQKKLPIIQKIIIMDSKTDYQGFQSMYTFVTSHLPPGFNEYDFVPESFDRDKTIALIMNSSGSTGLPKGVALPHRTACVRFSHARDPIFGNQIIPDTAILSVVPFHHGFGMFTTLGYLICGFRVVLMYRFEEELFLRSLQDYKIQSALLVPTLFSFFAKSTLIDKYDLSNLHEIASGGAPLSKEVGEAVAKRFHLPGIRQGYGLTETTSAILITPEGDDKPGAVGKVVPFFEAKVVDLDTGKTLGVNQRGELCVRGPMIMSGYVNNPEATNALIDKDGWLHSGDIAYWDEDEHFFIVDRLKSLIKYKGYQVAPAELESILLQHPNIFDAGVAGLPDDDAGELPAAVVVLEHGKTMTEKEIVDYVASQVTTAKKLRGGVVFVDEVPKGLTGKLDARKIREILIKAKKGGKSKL

Activation factor, inactive:
O=C(O)CC(Cc1ccccc1)C(=O)Nc1ccc([N+](=O)[O-])cc1 (stereo not drawn) 1.1, CCC1CCCCN1C(=S)Nc1ccc(C(C)=O)cc1 (stereo not drawn) 1, Cc1ccc(C)c(NC2=NCC(=O)N2c2ccc3c(c2)OCCO3)c1 1.1, COc1ccc(C(=O)Nc2ccc3nc(N4CCCCC4)cc(C)c3c2)cc1OC 1.1, NC(=O)c1ccccc1N(Cc1ccccc1)S(=O)(=O)c1ccccc1 1, Cc1cccc(N2CCC(NCc3c(C(=O)N4CCCCC4)nc4c(C)cccn34)CC2)c1 1, COc1ccc(CCC(=O)OCC(=O)Nc2ccc(C)c(S(=O)(=O)N(C)C)c2)cc1 1, Cc1cccc(N2C(=O)SC(SC(=Nc3ccccc3)Nc3ccccc3)C2=O)c1 (stereo not drawn) 1, Cc1ccc(C(=O)N/C(=C\c2cccs2)C(=O)NCCc2ccccn2)cc1C 1, COc1cccc(CC2(CO)CCCN(CC3=Cc4cc(OC)ccc4OC3)C2)c1 (stereo not drawn) 1.1, Cc1ccc2[nH]c(C)c(CCNC(=O)NC3CCCCC3)c2c1 1, S=C(Nc1cccc(Br)c1)N1CCn2cccc2C1c1cccnc1 (stereo not drawn) 1.1, NS(=O)(=O)c1ccc(N2C(=O)C3C4CC(C(Br)C4Br)C3C2=O)cc1 (stereo not drawn) 1, CCc1ccc(C2N3CC4([N+](=O)[O-])CN2CC([N+](=O)[O-])(C3)C4(C)C)cc1 (stereo not drawn) 1.1, Cc1nnc(SC(C)C(=O)Nc2ccc(S(=O)(=O)NC3CCCCC3)cc2)s1 (stereo not drawn) 1.1, Cc1ccc(C(=O)NC(=S)NCCN2CCOCC2)cc1 1.1, CC(CO)N1CCS(=O)(=O)CC1 (stereo not drawn) 1.1, CC1CCCN(CCOCCOc2ccccc2-c2ccccc2)C1 (stereo not drawn) 1, Cc1noc(C)c1CCC(=O)O 1, CCC1CCCCN1C(=O)CSc1nc2c(c(=O)n(C)c(=O)n2C)n1C (stereo not drawn) 1, C=C(C)c1cccc(C(C)(C)NC(=O)NC2CCCC2)c1 1, COc1ccc(CCCc2nnc(SCc3nc4ccccc4c(=O)[nH]3)n2C)cc1 1.1, CCOC(=O)N1CCN(CCC(=O)Nc2cc(OC)ccc2OC)CC1 1, Cc1ccc2nc(-c3ccc(NC(=O)CN(C)S(=O)(=O)c4ccccc4)cc3)sc2c1 0.7, CC(C)(C)c1ccc(/C=C/C(=O)NC2CCS(=O)(=O)C2)cc1 (stereo not drawn) 0.9, O=C(COC(=O)c1ccccc1)Nc1cccc(S(=O)(=O)N2CCOCC2)c1 1.1, NS(=O)(=O)c1ccc(CNC(=O)c2ccc(Cl)cc2[N+](=O)[O-])cc1 1, CCn1cc(/C=C2/SC(=S)NC2=O)c(C)n1 0.8, COc1cccc(NC(=O)c2nn(-c3ccc(OC)cc3OC)c(=O)c3ccccc23)c1 1, COc1cc(SC#N)ccc1N=Cc1c(C)[nH]n(-c2ccc(C)cc2)c1=O 0.9, CCN=C1S/C(=C\c2cc(Br)ccc2OCC(=O)OCC)C(=O)N1CC 1, CCc1cccc2c(=O)c(C(=O)NCCCOC)c[nH]c12 1, CS(=O)(=O)N(CC(=O)N1CCCC1)Cc1ccccc1 1.1, O=C(NCCNc1ccc([N+](=O)[O-])cc1)c1cccc2c(Br)cccc12 1, Cc1ccc(SCCC(=O)NCc2ccccn2)cc1 1, Oc1ccc(Br)cc1C=Nc1ccc2[nH]ncc2c1 1, CN(CC(=O)Nc1ccc(S(=O)(=O)N2CCCC2)cc1)Cc1ccc(Cl)c(Cl)c1 1, CC(=O)n1c(C=Nc2ccccc2)c(O)c2ccccc21 0.4, CC1Cc2ccccc2N1C1=CC(=O)CC(C)(C)C1 (stereo not drawn) 1.1, Cc1c(NC(=O)CCC2CCCCC2)cc(C(=O)N2CCOCC2)cc1[N+](=O)[O-] 1.1, CCOCCCNCc1cc(Br)ccc1OCC 1, O=C(CSc1ccccn1)Nc1nc2c(ccc3ccccc32)s1 1.1, CCOc1ccc2nc(NC(=O)c3cc([N+](=O)[O-])ccc3N3CCOCC3)sc2c1 1, COc1ccc(-c2nc(CN3CCN(c4ncccn4)CC3)c(C)o2)cc1C 1, O=C(O)c1ccc2c(c1)C(=O)N(NC(=O)c1ccc(O)cc1)C2=O 1.1, COC(=O)c1ccc(/C=N/OCC(=O)Nc2cc(F)ccc2F)cc1 1, CC(NC(=S)Nc1ccc(S(N)(=O)=O)cc1)c1ccc2c(c1)OCO2 (stereo not drawn) 1.1, Cc1ccc(NC(=S)N2CCN(c3ncccn3)CC2)cc1C 1.1, Cc1ccc(C(=O)O)cc1N1C(=O)CCCC1=O 1, Cn1cc(CN2CCCC(CO)C2)c(-c2ccc(Oc3ccccc3)cc2)n1 (stereo not drawn) 1.1, COC(=O)c1ccc(CSc2nnc(N)s2)o1 1, COc1ccc(CN2CCCC(C(=O)c3ccc(Cl)cc3)C2)cc1Cn1cncn1 (stereo not drawn) 1, O=C(CC1Nc2ccccc2NC1=O)Nc1ccccc1NC(=O)CC1Nc2ccccc2NC1=O (stereo not drawn) 0.9, CCN(CC(=O)NCCc1ccccc1)S(=O)(=O)c1ccc(C)cc1 1.1, Cc1nc(N2CCCCC2)sc1C=O 1, C=CCn1c(SCC(=O)CC(=O)OCC)nc2cc(C(=O)N3CCC(C(N)=O)CC3)ccc2c1=O 1, COC(=O)c1c(NC(C)=O)sc(C(=O)Nc2ccccc2OC)c1C 1, COc1cc(/C=N\NC(=O)c2nonc2N)c(OC)cc1Br 1, CCOC(=O)C1CCN(C(=O)/C=C/c2cc(OC)c(OC)c(OC)c2)CC1 1, COc1ccc(S(=O)(=O)NC(C)C)cc1C(=O)NC1CCCCC1 1.1, COc1ccccc1C1SCCN1C(=O)c1ccc([N+](=O)[O-])cc1 (stereo not drawn) 1, CSc1nc(-c2ccccc2)nc(C(Cl)Cl)n1 1.1, Cc1nc(-c2ccccc2)sc1C(=O)/C=C/N(C)C 0.9, COc1ccc(/C=C/C2=CC(C)(C)NC(=S)N2)c(OC)c1 1, COc1cc(OC)nc(N/N=C(\c2ccccc2)c2ccncc2)n1 1, CCn1ccnc1CN(C)Cc1nc(-c2ccc3c(c2)OCO3)no1 1, CCOC(=O)Cc1csc(SCC(=O)NC(C)C23CC4CC(CC(C4)C2)C3)n1 (stereo not drawn) 1, COc1ccc(C(=O)NC(=S)Nc2ccccc2N2CCN(S(C)(=O)=O)CC2)cc1OC 1.1, N#C/C(=C(/O)COC(=O)COc1ccc(Cl)cc1)c1nc2ccccc2[nH]1 1, O=C(Nc1ccc([N+](=O)[O-])cc1)C1CC12CCC2 (stereo not drawn) 1, COC(=O)c1c(C)oc2ccc(N(C(=O)Oc3ccccc3)S(=O)(=O)c3ccccc3)cc12 1.1, Cc1ccc(Cl)cc1NC(=S)N(CCN(C)C)Cc1cccs1 1.1, Cc1cc(/C=N/NC(N)=O)c(C)n1C1CCCCC1 1, COC(=O)C(C)N=Cc1ccccc1 (stereo not drawn) 1.1, CN(c1ccccc1)S(=O)(=O)c1ccc(Cl)c(C(=O)NCCc2c[nH]c3ccccc23)c1 1, COc1cccc(OC)c1C(=O)NC(=S)NCc1ccco1 1, CCn1c(/C=C/Nc2ccccc2)[n+](CC)c2ccc(C(=O)OCC(F)(F)F)cc21 1, CCOc1ccc(NC(=S)N2CCC(N(C)CC3CCCO3)CC2)cc1 (stereo not drawn) 1, Cc1nc(CN2CCN(C(=O)CCc3nnc(Cc4c[nH]c5ccccc45)o3)CC2)cs1 1, O=C(NCc1ccc(F)cc1)C(c1ccccc1)N(C(=O)c1csnn1)C1CC1 (stereo not drawn) 1.1, Cc1ccc(CC2S/C(=C(/C#N)C(=O)N3CCOCC3)N(c3ccccc3)C2=O)cc1 (stereo not drawn) 1.1, C/C=N/NC(=O)CCCC(=O)N/N=C/C 1, C/C(=N/NS(=O)(=O)c1ccccc1)c1ccc(NC(=O)C(F)(F)F)cc1 1, Cc1cc(OC(=O)c2ccccc2Cl)ccc1N1C(=O)CCC1=O 0.3, Cc1ccc(S(=O)(=O)N2CCN(CC(=O)N/N=C/c3ccc(Br)s3)CC2)cc1 1.1, O=C(c1ccc(S(=O)(=O)c2ccccc2)cc1)N1CCCCCC1 1, O=C1N/C(=C/c2cccs2)C(=O)N1Cc1ccc(F)cc1 1, CC1=CC=CN2C1=NC(=O)CC2(C)C(=O)N(CC(=O)NC1CCCC1)c1ccccc1C (stereo not drawn) 1.1, Cc1cc(C)n(CCNC(=O)CC2C(=O)NCCN2Cc2ccc(C)o2)n1 (stereo not drawn) 1, O=C(NNC(=S)NCCCN1CCOCC1)c1ccncc1 1.1, COc1cc(/C=C/C(=O)N2c3ccccc3Sc3ccc(C(F)(F)F)cc32)cc(OC)c1OC 1, CC(=O)Nc1ccc(NC(=S)NC(=O)c2ccc([N+](=O)[O-])c(C)c2)cc1 0.9, O=C(COC(=O)C1CCN(S(=O)(=O)c2ccc3c(c2)OCCO3)CC1)Nc1ccccc1OC(F)F 1, CCc1ccc(OCC(=O)OCC(=O)c2c(N)n(C)c(=O)n(C)c2=O)cc1 1.1, O=C(c1ccc(-c2ccccc2)cc1)C1CCCN(C(=O)c2cncs2)C1 (stereo not drawn) 1.1, O=C(CSC1CC(=O)N(CCc2ccccc2)C1=O)Nc1ccc(Cl)cc1 (stereo not drawn) 1, CC(=O)Nc1ccc(Nc2nc3c(S(=O)(=O)c4ccc(C)c(C)c4)nnn3c3ccccc23)cc1 1, COc1cccc(CNC(=O)Cc2csc(Nc3nc(=S)[nH]c4ccccc34)n2)c1 1.1
